Assays:
[1] = Inhibition of Escherichia coli PDHC-E1 expressed in Escherichia coli TB1 using 2,6-dichlorophenolindophenol as substrate after 3 mins
Method in brief: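 MBP-fusion enzyme was expressed in E. coli TB1 grown in LB with 2% glucose and ampicillin at 37 °C to A600 0.6–0.8, then induced with 0.5 mM IPTG for 7 h at 25 °C. Protein was purified by MBP affinity to >95% purity and quantified by Bradford. The assay buffer was 50 mM K3PO4 pH 7.2 with 2.0 mM pyruvate substrate and 0.8 mM 2,6-DCIP. Enzyme and inhibitor were preincubated 3 min at 37 °C, and then ThDP was added to start the reaction. DCIP reduction was read at 600 nm. IC50 was obtained by fitting initial rates against varied inhibitor concentration to the Hill equation.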

Alternaria solani = assay: Antifungal activity against Alternaria solani assessed as inhibition of mycelium growth at 100 ug/ml after 48 hrs; type: functional; conditions: read-out: GI
Method in brief: (§1)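 Poisoned-agar mycelial growth test. Compound mixed into medium and poured into dishes. Once solidified, plates were inoculated with a 5 mm mycelium disk, inverted and incubated at 28 °C for 48 h. Medium without sample served as blank. Mycelial elongation radius was measured in triplicate. Inhibition (%) = [(C − T)/C] × 100, where C and T are the mean mycelial diameters of the blank and the treated plates.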

Alternaria alternata = assay: Antifungal activity against Alternaria alternata Keissler assessed as inhibition of mycelium growth at 100 ug/ml after 48 hrs; type: functional; conditions: read-out: GI; method in brief: as §1
Rhizoctonia solani = assay: Antifungal activity against Rhizoctonia solani assessed as inhibition of mycelium growth at 100 ug/ml after 48 hrs; type: functional; conditions: read-out: GI; method in brief: as §1
[2] = Antifungal activity against Colletotrichum orbiculare assessed as inhibition of mycelium growth at 100 ug/ml after 48 hrs; type: functional; method in brief: as §1
Fusarium graminearum = assay: Antifungal activity against Gibberella zeae assessed as inhibition of mycelium growth at 100 ug/ml after 48 hrs; type: functional; conditions: read-out: GI
Method in brief: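 Poisoned-medium plate test: compound mixed into molten medium and poured into dishes; once set, each plate was seeded with a 5 mm mycelium disk, inverted, and held at 28 °C for 48 h. The blank control was medium without sample, and tests were run in triplicate. Mycelial diameter was measured, and inhibition was taken as I = [(C − T)/C] × 100%, with C the mean blank diameter and T the mean treated diameter.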

Botrytis cinerea = assay: Antifungal activity against Botryotinia fuckeliana assessed as inhibition of mycelium growth at 100 ug/ml after 48 hrs; type: functional; conditions: read-out: GI; method in brief: as §1

SMILES	IC50 [1] [µM]	inhibition of growth at 100 µg/mL (Alternaria solani) [%]	inhibition of growth at 100 µg/mL (Alternaria alternata) [%]	inhibition of growth at 100 µg/mL (Rhizoctonia solani) [%]	growth inhibition (GI) [2] [%]	inhibition of growth at 100 µg/mL (Fusarium graminearum) [%]	inhibition of growth at 100 µg/mL (Botrytis cinerea) [%]
Cc1ncc(Cn2cc(COc3ccccc3[N+](=O)[O-])nn2)c(N)n1	36.3	–	–	–	–	–	–
Cc1ncc(Cn2cc(COc3ccc([N+](=O)[O-])cc3)nn2)c(N)n1	–	24	33	24	43	0	37
Cc1ncc(Cn2cc(COc3ccc(Cl)c(C)c3)nn2)c(N)n1	26.2	–	–	–	–	–	–
Cc1ncc(Cn2cc(COc3ccc([N+](=O)[O-])cc3Cl)nn2)c(N)n1	–	20	36	31	57	0	44
Cc1ncc(Cn2cc(COc3ccc(Cl)cc3Cl)nn2)c(N)n1	18.7	–	–	–	–	–	–
Cc1ncc(Cn2cc(COc3ccc(F)cc3Cl)nn2)c(N)n1	43.3	–	–	–	–	–	–
Cc1ncc(Cn2cc(COc3ccc(C(=O)O)cc3)nn2)c(N)n1	–	33	57	0	42	21	67
COc1ccc(OCc2cn(Cc3cnc(C)nc3N)nn2)cc1	81.6	–	–	–	–	–	–
COC(=O)Cc1ccc(OCc2cn(Cc3cnc(C)nc3N)nn2)cc1	102	–	–	–	–	–	–
Cc1ncc(Cn2cc(COc3ccc([N+](=O)[O-])cc3[N+](=O)[O-])nn2)c(N)n1	11.3	0	0	0	42	48	54
Cc1ccc(Cl)c(OCc2cn(Cc3cnc(C)nc3N)nn2)c1	29	–	–	–	–	–	–
CCOC(=O)c1ccc(OCc2cn(Cc3cnc(C)nc3N)nn2)cc1	28.8	–	–	–	–	–	–
Cc1ncc(Cn2nnc(COc3ccccc3)c2I)c(N)n1	19.6	57	23	96	45	59	88
Cc1ncc(Cn2nnc(COc3ccc([N+](=O)[O-])cc3)c2I)c(N)n1	5.33	66	59	97	35	68	84
CC1COC(Cn2cncn2)(c2ccc(Oc3ccc(Cl)cc3)cc2Cl)O1 (configuration not stated) [DIFENOCONAZOLE]	–	100	100	100	97	98	96
Cc1ncc(Cn2cc(COc3ccc(Cl)cc3)nn2)c(N)n1	26.4	44	52	23	50	51	73
Cc1ncc(Cn2cc(COc3cccc(C(F)(F)F)c3)nn2)c(N)n1	32.7	–	–	–	–	–	–
Cc1ncc(Cn2cc(COc3ccccc3)nn2)c(N)n1	–	25	43	0	40	0	53

— ChEMBL document CHEMBL1944608, “Design, synthesis and biological evaluation of novel 2-methylpyrimidine-4-ylamine derivatives as inhibitors of Escherichia coli pyruvate dehydrogenase complex E1” (Bioorg Med Chem, 2012)
